What was measured:
Type in all cases: functional
SF-539 = test: Cytotoxicity against human SF539 cells assessed as cell growth at 10 uM; settings: read-out: Activity
Outline: (§1)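 NCI-60 screen: cells grown in RPMI 1640 with 5% FBS and 2 mM L-glutamine, plated at 5000–40,000 cells/well according to doubling time, and preincubated 24 h at 37 °C, 5% CO2. The single 10 µM dose (DMSO stock) was added, then incubated 48 h. Cells were TCA-fixed and stained with 0.4% SRB, read at 515 nm, and growth % calculated against time-zero and control plates.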

SNB-19 = test: Cytotoxicity against human SNB19 cells assessed as cell growth at 10 uM; settings: read-out: Activity; outline: as §1
SNB-75 = test: Cytotoxicity against human SNB75 cells assessed as cell growth at 10 uM; settings: read-out: Activity; outline: as §1
U-251 = test: Cytotoxicity against human U251 cells assessed as cell growth at 10 uM; settings: read-out: Activity; outline: as §1
LOX IMVI = test: Cytotoxicity against human LOXIMVI cells assessed as cell growth at 10 uM; settings: read-out: Activity; outline: as §1
Malme-3M = test: Cytotoxicity against human MALME-3M cells assessed as cell growth at 10 uM; settings: read-out: Activity; outline: as §1
M14 = test: Cytotoxicity against human M14 cells assessed as cell growth at 10 uM; settings: read-out: Activity; outline: as §1
MDA-MB-435 = test: Cytotoxicity against human MDA-MB-435 cells assessed as cell growth at 10 uM; settings: read-out: Activity; outline: as §1
SK-MEL-2 = test: Cytotoxicity against human SK-MEL-2 cells assessed as cell growth at 10 uM; settings: read-out: Activity; outline: as §1
SK-MEL-28 = test: Cytotoxicity against human SK-MEL-28 cells assessed as cell growth at 10 uM; settings: read-out: Activity; outline: as §1
SK-MEL-5 = test: Cytotoxicity against human SK-MEL-5 cells assessed as cell growth at 10 uM; settings: read-out: Activity; outline: as §1
UACC-257 = test: Cytotoxicity against human UACC257 cells assessed as cell growth at 10 uM; settings: read-out: Activity; outline: as §1
UACC-62 = test: Cytotoxicity against human UACC62 cells assessed as cell growth at 10 uM; settings: read-out: Activity; outline: as §1
IGROV-1 = test: Cytotoxicity against human IGROV1 cells assessed as cell growth at 10 uM; settings: read-out: Activity
Outline: (§2)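 Single-dose NCI-60 screen at 10 µM. Cells were grown in RPMI 1640 with 5% FBS and 2 mM L-glutamine, then treated for 48 h at 37 °C. Protein was measured by SRB staining with absorbance at 515 nm. Percentage growth was recorded, and inhibition percentage was calculated as 100 minus growth percentage.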

OVCAR-3 = test: Cytotoxicity against human OVCAR-3 cells assessed as cell growth at 10 uM; settings: read-out: Activity; outline: as §1
OVCAR-4 = test: Cytotoxicity against human OVCAR4 cells assessed as cell growth at 10 uM; settings: read-out: Activity; outline: as §1
OVCAR-5 = test: Cytotoxicity against human OVCAR5 cells assessed as cell growth at 10 uM; settings: read-out: Activity; outline: as §1
OVCAR-8 = test: Cytotoxicity against human OVCAR8 cells assessed as cell growth at 10 uM; settings: read-out: Activity; outline: as §1
NCI/ADR-RES = test: Cytotoxicity against human NCI/ADR-RES cells assessed as cell growth at 10 uM; settings: read-out: Activity; outline: as §1
SK-OV-3 = test: Cytotoxicity against human SKOV3 cells assessed as cell growth at 10 uM; settings: read-out: Activity; outline: as §1
786-0 = test: Cytotoxicity against human 786-0 cells assessed as cell growth at 10 uM; settings: read-out: Activity; outline: as §2
A498 = test: Cytotoxicity against human A498 cells assessed as cell growth at 10 uM; settings: read-out: Activity; outline: as §2
ACHN = test: Cytotoxicity against human ACHN cells assessed as cell growth at 10 uM; settings: read-out: Activity; outline: as §2
CAKI-1 = test: Cytotoxicity against human Caki1 cells assessed as cell growth at 10 uM; settings: read-out: Activity; outline: as §2
RXF 393 = test: Cytotoxicity against human RXF393 cells assessed as cell growth at 10 uM; settings: read-out: Activity; outline: as §1
SN12C = test: Cytotoxicity against human SN12C cells assessed as cell growth at 10 uM; settings: read-out: Activity; outline: as §1
TK-10 = test: Cytotoxicity against human TK10 cells assessed as cell growth at 10 uM; settings: read-out: Activity; outline: as §1
UO-31 = test: Cytotoxicity against human UO31 cells assessed as cell growth at 10 uM; settings: read-out: Activity; outline: as §1
PC-3 = test: Cytotoxicity against human PC3 cells assessed as cell growth at 10 uM; settings: read-out: Activity; outline: as §1
DU-145 = test: Cytotoxicity against human DU145 cells assessed as cell growth at 10 uM; settings: read-out: Activity; outline: as §2
MCF7 = test: Cytotoxicity against human MCF7 cells assessed as cell growth at 10 uM; settings: read-out: Activity; outline: as §1
MDA-MB-231 = test: Cytotoxicity against human MDA-MB-231 cells assessed as cell growth at 10 uM; settings: read-out: Activity; outline: as §1
[1] = Cytotoxicity against human Hs 578T cells assessed as cell growth at 10 uM; settings: read-out: Activity; outline: as §2
BT-549 = test: Cytotoxicity against human BT549 cells assessed as cell growth at 10 uM; settings: read-out: Activity; outline: as §2
T47D = test: Cytotoxicity against human T47D cells assessed as cell growth at 10 uM; settings: read-out: Activity; outline: as §1
MDA-MB-468 = test: Cytotoxicity against human MDA-MB-468 cells assessed as cell growth at 10 uM; settings: read-out: Activity; outline: as §1
[2] = Growth inhibition of human NCI60 cells at 10 uM after 48 hrs by sulforhodamine B assay relative to control; settings: NCI60, 48 h, read-out: GI
Outline: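 Single-dose NCI screen at 10 µM across the 60-line panel, 48 h exposure at 37 °C after a 24 h preincubation. Adherent cells were fixed with cold TCA and stained with 0.4% SRB, and absorbance was read at 515 nm. Inhibition % was taken as 100 minus growth %, and the mean across all lines was reported.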

CCRF-CEM = test: Cytotoxicity against human CCRF-CEM cells assessed as cell growth at 10 uM; settings: read-out: Activity; outline: as §2
HL-60(TB) = test: Cytotoxicity against human HL-60(TB) cells assessed as cell growth at 10 uM; settings: read-out: Activity
Outline: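 NCI 60-cell panel screen at a single concentration of 10 µM. Cells are grown in RPMI 1640 with 5% FBS and 2 mM L-glutamine and read by SRB protein staining at 515 nm. Percent growth is measured relative to time-zero and untreated controls; inhibition % is 100 minus growth %.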

K562 = test: Cytotoxicity against human K562 cells assessed as cell growth at 10 uM; settings: read-out: Activity; outline: as §2
MOLT-4 = test: Cytotoxicity against human MOLT4 cells assessed as cell growth at 10 uM; settings: read-out: Activity; outline: as §1
[3] = Cytotoxicity against human […] cells assessed as cell growth at 10 uM; settings: read-out: Activity; outline: as §1
SR = test: Cytotoxicity against human SR cells assessed as cell growth at 10 uM; settings: read-out: Activity; outline: as §1
A549 = test: Cytotoxicity against human A549 cells assessed as cell growth at 10 uM; settings: read-out: Activity; outline: as §2
EKVX = test: Cytotoxicity against human EKVX cells assessed as cell growth at 10 uM; settings: read-out: Activity; outline: as §2
HOP-62 = test: Cytotoxicity against human HOP62 cells assessed as cell growth at 10 uM; settings: read-out: Activity; outline: as §2
HOP-92 = test: Cytotoxicity against human HOP92 cells assessed as cell growth at 10 uM; settings: read-out: Activity; outline: as §2
NCI-H226 = test: Cytotoxicity against human NCI-H226 cells assessed as cell growth at 10 uM; settings: read-out: Activity; outline: as §1
NCI-H23 = test: Cytotoxicity against human NCI-H23 cells assessed as cell growth at 10 uM; settings: read-out: Activity; outline: as §1
NCI-H322M = test: Cytotoxicity against human NCI-H322M cells assessed as cell growth at 10 uM; settings: read-out: Activity; outline: as §1
NCI-H460 = test: Cytotoxicity against human NCI-H460 cells assessed as cell growth at 10 uM; settings: read-out: Activity; outline: as §1
NCI-H522 = test: Cytotoxicity against human NCI-H522 cells assessed as cell growth at 10 uM; settings: read-out: Activity; outline: as §1
COLO 205 = test: Cytotoxicity against human COLO205 cells assessed as cell growth at 10 uM; settings: read-out: Activity; outline: as §2
HCC 2998 = test: Cytotoxicity against human HCC2998 cells assessed as cell growth at 10 uM; settings: read-out: Activity; outline: as §2
HCT-116 = test: Cytotoxicity against human HCT116 cells assessed as cell growth at 10 uM; settings: read-out: Activity; outline: as §2
HCT-15 = test: Cytotoxicity against human HCT15 cells assessed as cell growth at 10 uM; settings: read-out: Activity; outline: as §2
HT-29 = test: Cytotoxicity against human HT-29 cells assessed as cell growth at 10 uM; settings: read-out: Activity; outline: as §2
KM12 = test: Cytotoxicity against human KM12 cells assessed as cell growth at 10 uM; settings: read-out: Activity; outline: as §1
SW-620 = test: Cytotoxicity against human SW620 cells assessed as cell growth at 10 uM; settings: read-out: Activity; outline: as §1
SF-268 = test: Cytotoxicity against human SF268 cells assessed as cell growth at 10 uM; settings: read-out: Activity; outline: as §1
SF-295 = test: Cytotoxicity against human SF295 cells assessed as cell growth at 10 uM; settings: read-out: Activity; outline: as §1

COc1cc(C)cc(-c2nn(CC#N)cc2-c2ccnc(-c3ccc(C#N)cc3)c2)c1
growth at 10 µM (SF-539): 89.1% | growth at 10 µM (SNB-19): 79.1% | growth at 10 µM (SNB-75): 57.4% | growth at 10 µM (U-251): 91.2% | growth at 10 µM (LOX IMVI): 80.7% | growth at 10 µM (Malme-3M): 111% | growth at 10 µM (M14): 104% | growth at 10 µM (MDA-MB-435): 102% | growth at 10 µM (SK-MEL-2): 89.9% | growth at 10 µM (SK-MEL-28): 104% | growth at 10 µM (SK-MEL-5): 63.4% | growth at 10 µM (UACC-257): 89.8% | growth at 10 µM (UACC-62): 59.4% | growth at 10 µM (IGROV-1): 90.9% | growth at 10 µM (OVCAR-3): 102% | growth at 10 µM (OVCAR-4): 76.2% | growth at 10 µM (OVCAR-5): 97.9% | growth at 10 µM (OVCAR-8): 84.2% | growth at 10 µM (NCI/ADR-RES): 76.8% | growth at 10 µM (SK-OV-3): 90.3% | growth at 10 µM (786-0): 96.5% | growth at 10 µM (A498): 82.2% | growth at 10 µM (ACHN): 81.4% | growth at 10 µM (CAKI-1): 82.2% | growth at 10 µM (RXF 393): 76.5% | growth at 10 µM (SN12C): 85.1% | growth at 10 µM (TK-10): 84.7% | growth at 10 µM (UO-31): 64.2% | growth at 10 µM (PC-3): 85.9% | growth at 10 µM (DU-145): 109% | growth at 10 µM (MCF7): 43.3% | growth at 10 µM (MDA-MB-231): 80.8% | growth at 10 µM [1]: 93.4% | growth at 10 µM (BT-549): 99.3% | growth at 10 µM (T47D): 37.6% | growth at 10 µM (MDA-MB-468): 42.9% | inhibition of growth at 10 µM [2]: 14.4% | growth at 10 µM (CCRF-CEM): 85.6% | growth at 10 µM (HL-60(TB)): 93.6% | growth at 10 µM (K562): 82% | growth at 10 µM (MOLT-4): 71.8% | growth at 10 µM [3]: 89.7% | growth at 10 µM (SR): 106% | growth at 10 µM (A549): 83.6% | growth at 10 µM (EKVX): 92% | growth at 10 µM (HOP-62): 96.5% | growth at 10 µM (HOP-92): 75.3% | growth at 10 µM (NCI-H226): 78.8% | growth at 10 µM (NCI-H23): 83.1% | growth at 10 µM (NCI-H322M): 91.3% | growth at 10 µM (NCI-H460): 104% | growth at 10 µM (NCI-H522): 70.4% | growth at 10 µM (COLO 205): 95.8% | growth at 10 µM (HCC 2998): 89.3% | growth at 10 µM (HCT-116): 80.3% | growth at 10 µM (HCT-15): 75.9% | growth at 10 µM (HT-29): 85.2% | growth at 10 µM (KM12): 102% | growth at 10 µM (SW-620): 101% | growth at 10 µM (SF-268): 106% | growth at 10 µM (SF-295): 102%
